Source: PMC6976987 (Molecular Genetics and Metabolism Reports, 2020)
Marks after values point to notes of the source that are not given here.

Legend:
[1] = Paroxetine drug interaction study: eliglustat pharmacokinetics in healthy adults; format: in vivo, human; details: for AUC: AUC0-τ; for AUC / AUC(0-inf) / Cmax: mean (SD); for AUC(0-inf): AUC0-∞
In short: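 Open-label, fixed-sequence study in healthy CYP2D6 non-poor metabolizers. Oral test compound 84 mg, fasted: single dose Day 1, BID Days 2–8, then BID with a strong CYP2D6 inhibitor 30 mg QD Days 9–18. Plasma sampled to 36 h Day 1, 12 h Day 8, 72 h Day 18, plus pre-dose samples. LC-MS/MS, LLOQ 0.5 ng/mL. Non-compartmental PK, tmax as median (min, max); ratios from log-transformed mixed-effects model.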

Safety assessments = format: in vivo, human
[2] = CYP2D6 EMs only, eliglustat 84 mg BID with paroxetine 30 mg QD
[3] = CYP2D6 non-PMs, eliglustat 84 mg BID with paroxetine 30 mg QD
[4] = rifampin study (N = 25), whole study
[5] = rifampin study (N = 25), road traffic accident, unrelated to eliglustat or rifampin

Compound: CCCCCCCC(=O)N[C@H](CN1CCCC1)[C@H](O)c1ccc2c(c1)OCCO2 [eliglustat]
- increase in eliglustat AUC0-τ compared to eliglustat alone [1, 2]: 8.4 fold
- increase in eliglustat Cmax compared to eliglustat alone [1, 2]: 7.0 fold
- increase in eliglustat AUC0-τ (exposure) compared to eliglustat alone [1, 3]: 8.9 fold
- increase in eliglustat Cmax compared to eliglustat alone [1, 3]: 7.3 fold
- Ratio (%) of geometric least squares mean, AUC0-t ([1]; all subjects, multiple dose, test 30 mg paroxetine oral QD + 84 mg eliglustat oral BID (N = 33) vs reference 84 mg eliglustat oral BID alone (N = 34), 0 to 12 h): 8.93%
- Ratio (%) of geometric least squares mean, Cmax ([1]; all subjects, multiple dose, test 30 mg paroxetine oral QD + 84 mg eliglustat oral BID (N = 33) vs reference 84 mg eliglustat oral BID alone (N = 36)): 7.31%
- Tmax ([1]; eliglustat 84 mg BID, Days 2 to 8, all (N = 36), median (minimum, maximum)): 2.0 (0.5–3.0) h
- Tmax ([1]; human, plasma, oral, 84 mg): 2 h
- half-life ([1]; human, plasma, oral, 84 mg): 4.2 h
- AUC ([1]; human, plasma, oral, 84 mg, eliglustat 84 mg BID, Days 2 to 8, CYP2D6 EMs only (N = 33), 0 to 12 h): 120 ng·h/mL
- AUC ([1]; human, plasma, oral, 84 mg, eliglustat 84 mg BID, Days 2 to 8, all (N = 34), 0 to 12 h): 120 ng·h/mL
- AUC(0-inf) ([1]; human, plasma, oral, 84 mg, eliglustat 84 mg single dose, Day 1, CYP2D6 EMs only (N = 28)): 77.4 ng·h/mL
- AUC(0-inf) ([1]; human, plasma, oral, 84 mg, eliglustat 84 mg single dose, Day 1, all (N = 30)): 78.1 ng·h/mL
- Cmax ([1]; human, plasma, oral, 84 mg, eliglustat 84 mg BID, Days 2 to 8, CYP2D6 EMs only (N = 33)): 19.4 ng/mL
- Cmax ([1]; human, plasma, oral, 84 mg, eliglustat 84 mg BID, Days 2 to 8, all (N = 36)): 19.3 ng/mL
- Cmax ([1]; human, plasma, oral, 84 mg, eliglustat 84 mg single dose, Day 1, CYP2D6 EMs only (N = 33)): 10.9 ng/mL
- Cmax ([1]; human, plasma, oral, 84 mg, eliglustat 84 mg single dose, Day 1, all (N = 36)): 10.7 ng/mL
- AUC ([1]; human, plasma, oral, eliglustat 84 mg BID + paroxetine 30 mg QD, Days 9 to 18, CYP2D6 EMs only (N = 30), 0 to 12 h): 847 ng·h/mL
- Cmax ([1]; human, plasma, oral, eliglustat 84 mg BID + paroxetine 30 mg QD, Days 9 to 18, CYP2D6 EMs only (N = 30)): 110 ng/mL
- Cmax ([1]; human, plasma, oral, eliglustat 84 mg BID + paroxetine 30 mg QD, Days 9 to 18, all (N = 33)): 110 ng/mL
- tolerability (Safety assessments; administered alone and with rifampin): well tolerated
- subjects with moderate dizziness (Safety assessments; after completing multiple doses of eliglustat alone): 4.0%
- subjects reporting an AE related to eliglustat (Safety assessments; concomitant dosing with IV rifampin, Day 12, N = 25): 4.0%
- subjects reporting AEs related to eliglustat (Safety assessments; concomitant dosing with oral rifampin, Days 13 to 17, N = 24): 8.3%
- subjects with moderate nausea, vomiting, and retching (Safety assessments; during the multiple doses of eliglustat alone): 4.0%
- subjects reporting treatment-related AEs (Safety assessments; following treatment with eliglustat alone, N = 25): 20.0%
- Any adverse event (AE), number of events (Safety assessments; [4]): 65 N
- Any adverse event (AE), number of subjects (Safety assessments; [4]): 17 (68.0%) N (%)
- Any treatment-related AE, number of events (Safety assessments; [4]): 39 N
- Any treatment-related AE, number of subjects (Safety assessments; [4]): 11 (44.0%) N (%)
- Discontinuations due to AE, number of events (Safety assessments; [5]): 1 ^a N
- Discontinuations due to AE, number of subjects (Safety assessments; [5]): 1 (4%) N (%)
- Serious AEs, number of events (Safety assessments; [5]): 1 ^a N
- Serious AEs, number of subjects (Safety assessments; [5]): 1 (4%) N (%)
- Severe AEs, number of events (Safety assessments; [5]): 1 ^a N
- Severe AEs, number of subjects (Safety assessments; [5]): 1 (4%) N (%)
- subjects reporting moderate AEs that were treatment-related (Safety assessments; rifampin study overall): 12.0%
